What was measured:
Plasmodium falciparum = test: Antimalarial activity against Plasmodium falciparum; format: functional, organism-based
How it was run: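 Chloroquine-sensitive Nigerian strain of P. falciparum; inhibition of in vitro growth; IC50 taken as the mean of at least two independent experiments, each run in duplicate.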

Plasmodium vinckei [1] = test: Antimalarial activity against Plasmodium vinckei 279BY infected in Swiss mice (Mus musculus) dosed perorally for 4 consecutive days; format: functional; details: ip, in the assay text read “dosed intraperitoneally” for “dosed perorally”
How it was run: (§1)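 Female Swiss mice infected with P. vinckei petteri 279BY on day 0. Dosing once daily on days 1–4 post infection, ip or po as given in each line, n = 3 per dose. Parasitemia measured on day 5 and expressed as decrease relative to untreated control. ED50 derived from the dose series.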

Plasmodium vinckei [2] = test: Antimalarial activity against Plasmodium vinckei 279BY infected in Swiss mice (Mus musculus) assessed as reduction in parasitemia at 180 mg/kg, po; format: functional; set-up: scale not given: the % may be the effect or the level left; how it was run: as §1
Plasmodium vinckei [3] = test: Antimalarial activity against Plasmodium vinckei 279BY infected in Swiss mice (Mus musculus) assessed as reduction in parasitemia at 5 mg/kg, intraperitoneally; format: functional; set-up: scale not given: the % may be the effect or the level left; details: route intraperitoneal; how it was run: as §1

Row | SMILES | IC50 (Plasmodium falciparum) [nM] | ED50 (Plasmodium vinckei [1]) [mg/kg] | Activity (Plasmodium vinckei [2]) [%] | Activity (Plasmodium vinckei [3]) [%]
1 | N=C(NCCCCCCCCCCCCNC(=N)c1ccc([N+](=O)[O-])cc1)c1ccc([N+](=O)[O-])cc1 | 520 |  |  | 
2 | Cl.Cl.NC(=O)NCCCCCCCCCCCCNC(N)=O | 9.15 | 8.5 |  | 
3 | Cl.Cl.N=C(NCCCCCCCCCCCCNC(=N)c1ccc2c(c1)OCO2)c1ccc2c(c1)OCO2 | 55.5 | 12 |  | 
4 | CC(=N)NCCCCCCCCCCCCNC(C)=N.Cl.Cl |  | 3.1 |  | 
5 | N=C(NCCCCCCCCCCCCNC(=N)c1ccco1)c1ccco1 | 715 |  |  | 
6 | COc1ccc(C(=N)NCCCCCCCCCCCCNC(=N)c2ccc(OC)c(OC)c2)cc1OC.Cl.Cl | 6.7 | > 5 |  | 40
7 | COc1cccc(C(=N)NCCCCCCCCCCCCNC(=N)c2cccc(OC)c2)c1.Cl.Cl | 6.6 | 5 | 42 | 

Now from value to compound, other results behind:

Row | IC50 (Plasmodium falciparum) [nM] | SMILES | ED50 (Plasmodium vinckei [1]) [mg/kg] | Activity (Plasmodium vinckei [2]) [%] | Activity (Plasmodium vinckei [3]) [%]
8 | 455 | N=C(NCCCCCCCCCCCCNC(=N)c1ccc(C(F)(F)F)cc1)c1ccc(C(F)(F)F)cc1 |  |  | 
9 | 39 | COc1cc(OC)cc(C(=N)NCCCCCCCCCCCCNC(=N)c2cc(OC)cc(OC)c2)c1.Cl.Cl | 5 | 20 | 
10 | 24.5 | COc1ccccc1C(=N)NCCCCCCCCCCCCNC(=N)c1ccccc1OC.Cl.Cl | 12 |  | 
11 | 10 | Cc1ccc(C(=N)NCCCCCCCCCCCCNC(=N)c2ccc(C)cc2)cc1.Cl.Cl | 3.1 |  | 
12 | 13.5 | Cl.Cl.N=C(NCCCCCCCCCCCCNC(=N)c1ccccc1)c1ccccc1 | > 10 |  | 
13 | 18 | CCC(=N)NCCCCCCCCCCCCNC(=N)CC.Cl.Cl | > 10 |  | 
14 | 14 | Cl.Cl.N=C(NCCCCCCCCCCCCNC(=N)c1ccc(N)cc1)c1ccc(N)cc1 | 2.2 | 58 | 
15 | 26.5 | COc1ccc(C(=N)NCCCCCCCCCCCCNC(=N)c2ccc(OC)cc2)cc1.Cl.Cl | > 20 |  | 
16 | 16 | Cl.Cl.N=C(NCCCCCCCCCCCCNC(=N)C1CC1)C1CC1 | 5 |  | 
17 | 10.2 | CC(C)C(=N)NCCCCCCCCCCCCNC(=N)C(C)C.Cl.Cl | 7 |  | 

— ChEMBL document CHEMBL1255542, “Reverse-benzamidine antimalarial agents: design, synthesis, and biological evaluation” (Bioorg Med Chem Lett, 2010)
